We go through 59 molecules from ChEMBL document CHEMBL1138609, “Amiloride derived inhibitors of acid-sensing ion channel-3 (ASIC3)” (Bioorg Med Chem Lett, 2009).

For data set [1], the target named is T1, Acid-sensing ion channel 3 (Homo sapiens) (UniProt Q9UHC3).
T1 sequence (whole entry): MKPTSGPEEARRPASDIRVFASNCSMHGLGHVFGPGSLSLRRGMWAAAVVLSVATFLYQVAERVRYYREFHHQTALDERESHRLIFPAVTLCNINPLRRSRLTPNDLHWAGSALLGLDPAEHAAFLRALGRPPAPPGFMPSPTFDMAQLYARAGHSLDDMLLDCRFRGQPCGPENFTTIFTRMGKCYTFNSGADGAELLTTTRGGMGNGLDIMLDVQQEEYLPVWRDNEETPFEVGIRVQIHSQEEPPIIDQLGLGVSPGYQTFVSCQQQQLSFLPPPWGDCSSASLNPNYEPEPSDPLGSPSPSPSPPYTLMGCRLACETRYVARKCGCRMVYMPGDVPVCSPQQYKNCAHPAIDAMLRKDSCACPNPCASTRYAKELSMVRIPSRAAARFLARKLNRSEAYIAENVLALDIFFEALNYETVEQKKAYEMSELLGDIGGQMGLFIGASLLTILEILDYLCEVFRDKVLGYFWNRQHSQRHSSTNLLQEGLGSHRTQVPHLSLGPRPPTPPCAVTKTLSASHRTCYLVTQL
The data set can be described thus: Inhibition of ASIC3 assessed as inhibition of peak current at 1 uM by patch clamp electrophysiology relative to baseline. Put shortly:
(§1)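 Automated patch clamp on ASIC3 channels, used both for single-dose screening and for multi-dose follow-up. Extracellular solution: 150 NaCl, 5 KCl, 2 CaCl2, 1 MgCl2, 12 dextrose, with HEPES pH 7.4 or MES pH 5.5. Compound applied 120 s before acid. Peak current compared with vehicle or baseline peak; N = 3.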
(In patch-clamp work, channel activity is measured electrically.)

In data set [2] the target is T1, Acid-sensing ion channel 3 (Homo sapiens). The data set can be described thus: Inhibition of ASIC3 at 20 uM assessed as inhibition of peak current by patch clamp electrophysiology relative to baseline. Put shortly: as §1
For data set [3], the target named is T2, Acid-sensing ion channel 3 (Homo sapiens, UniProt Q9UHC3).
T2 sequence (Q9UHC3 whole entry): T1 sequence (whole entry)
The data set is described as follows: Inhibition of ASIC3 assessed as inhibition of peak current by patch clamp electrophysiology. The gist of the method:
as §1

In data set [4] the target is T3, Acid-sensing ion channel 3 (Rattus norvegicus, UniProt O35240).
T3 sequence (O35240 whole entry): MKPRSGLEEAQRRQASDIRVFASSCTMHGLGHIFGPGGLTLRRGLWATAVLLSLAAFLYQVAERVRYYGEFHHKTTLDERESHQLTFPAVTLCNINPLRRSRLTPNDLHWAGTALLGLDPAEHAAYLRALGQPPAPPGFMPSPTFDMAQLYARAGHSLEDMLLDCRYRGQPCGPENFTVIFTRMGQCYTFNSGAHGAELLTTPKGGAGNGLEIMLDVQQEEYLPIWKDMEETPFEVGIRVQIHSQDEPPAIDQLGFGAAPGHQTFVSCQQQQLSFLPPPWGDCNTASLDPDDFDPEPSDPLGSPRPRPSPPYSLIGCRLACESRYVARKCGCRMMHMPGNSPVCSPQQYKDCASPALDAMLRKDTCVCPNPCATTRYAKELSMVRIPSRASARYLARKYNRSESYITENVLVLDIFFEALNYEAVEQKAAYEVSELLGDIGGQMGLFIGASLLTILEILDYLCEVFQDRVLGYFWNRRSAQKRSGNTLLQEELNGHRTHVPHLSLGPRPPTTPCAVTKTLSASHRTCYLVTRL
The data set is described as follows: Inhibition of rat ASIC3 assessed as inhibition of peak current by patch clamp electrophysiology. Put shortly: as §1

Data set [5] in a line: Plasma concentration in Sprague-Dawley rat after 30 mins. The class given is ADME, cell-free. Put shortly: (§2)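 Rats from the CFA inflammatory pain study were sampled 30 min after dosing. Average concentrations were measured in plasma and in brain.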
Data set [6] is described as follows: Drug level in Sprague-Dawley rat brain after 30 mins. The format is ADME, tissue-based. As to conditions: read-out: Drug uptake. The gist of the method: as §2
The species named for data set [7] is Rattus norvegicus. The data set is described as follows: activity against Sprague-Dawley rat complete Freund's adjuvant-induced inflammatory pain model assessed as reversal of mechanical hypersensitivity after 30 mins.
For data set [8], the system named is Rattus norvegicus. The data set is described as follows: activity against Sprague-Dawley rat complete Freund's adjuvant-induced inflammatory pain model assessed as reversal of mechanical hypersensitivity at 30 mg/kg, ip after 30 mins.

Broadly, the inhibition is the percentage by which the read-out fell short of the control. Usually IC50 stands for the concentration at which inhibition is half-maximal.

The source made the active and inactive calls. The calls are words filed in the database; no cut-off is given here.

As to `NC(N)=NC(=O)c1nc(Cl)c(Nc2ccc3ncccc3c2)nc1N`, in data set [1], the inhibition was determined as 41%.
Consider `NC(N)=NC(=O)c1ncc(-c2cccc(-c3ccoc3)c2)nc1N`, for which the inhibition worked out at 30% in data set [1] and 82% in data set [2].
For the molecule `NC(N)=NC(=O)c1nc(Cl)c(Sc2ccc3ccccc3c2)nc1N`, the inhibition in data set [1] was 12%.
For `NC(N)=NC(=O)c1nc(Cl)c(NCC2CCCCC2)nc1N`, the inhibition is 28% in data set [1] and 96% in data set [2].
The corresponding values for `NC(N)=NC(=O)c1nc(Cl)c(Oc2ccc3ccccc3c2)nc1N` are 33% and 91%.
On to `NC(N)=NC(=O)c1nc(Cl)c(NC2CC2)nc1N`, for which the inhibition in data set [2] came to 78%.
In the case of `C=CCNc1nc(N)c(C(=O)N=C(N)N)nc1Cl`, the inhibition in data set [1] worked out at 16%; in data set [2] it was 78%.
The corresponding values for `NC(N)=NC(=O)c1nc(Cl)c(NCc2ccccc2Cl)nc1N` are 31% and 90%.
On to `N=C(N)NC(=O)c1nc(Cl)c(N)nc1N` [AMILORIDE], for which the inhibition in data set [1] stood at 22%; in data set [2], 65%. Besides, in data set [3], the IC50 came to 4.4 µM.
For the molecule `CN(c1nc(N)c(C(=O)N=C(N)N)nc1Cl)C1CCCCC1`, the inhibition in data set [2] is 57%.
Turning to `NC(N)=NC(=O)c1nc(Cl)c(N2CCCC2)nc1N`, the figures for the inhibition in data set [1] and in data set [2] were 12% and 84%, respectively.
Regarding `NC(N)=NC(=O)c1nc(Cl)c(NCCc2ccc(F)cc2)nc1N`, the inhibition in data set [1] worked out at 32%.
Take `Cc1cc(C)cc(-c2cnc(C(=O)N=C(N)N)c(N)n2)c1`: the inhibition was 39% in data set [1] and 95% in data set [2].
`NC(N)=NC(=O)c1nc(Cl)c(NCc2cccc(F)c2)nc1N`: the figures for the inhibition in data set [1] and in data set [2] were 29% and 90%, respectively.
For the molecule `NC(N)=NC(=O)c1nc(Cl)c(NC2CCCCC2)nc1N`, the inhibition came out at 21% in data set [1] and 92% in data set [2].
As for `NC(N)=NC(=O)c1nc(Cl)c(Nc2ccc3ccccc3c2)nc1N`, the inhibition turned out to be 62% in data set [1] and 98% in data set [2]. Further, the 50% inhibitory concentration (IC50) in data set [3] stood at 0.51 µM.
Consider `CCCNc1nc(N)c(C(=O)N=C(N)N)nc1Cl`, for which the inhibition came out at 24% in data set [1] and 91% in data set [2].
Take `NC(N)=NC(=O)c1nc(Cl)c(N2CCOCC2)nc1N`: the inhibition in data set [2] is 60%.
Regarding `NC(N)=NC(=O)c1nc(Cl)c(Sc2ccccc2)nc1N`, the inhibition in data set [1] is 11%.
Same read-out and setting: the value for `NC(N)=NC(=O)c1nc(Cl)c(NCC2CCc3ccccc3C2)nc1N` (stereo unspecified) was 44%; that for `NC(N)=NC(=O)c1nc(Cl)c(Oc2cc3ccccc3cn2)nc1N` was 11%.
As to `NC(N)=NC(=O)c1nc(Cl)c(Nc2ccccn2)nc1N`, the inhibition in data set [2] came to 25%.
`NC(N)=NC(=O)c1ncc(-c2ccccc2)nc1N`: in data set [1], the inhibition amounted to 35%.
Regarding `NC(N)=NC(=O)c1ncc(-c2cccc(-c3ccsc3)c2)nc1N`, the inhibition came to 58% in data set [1] and 90% in data set [2].
The corresponding values for `NC(N)=NC(=O)c1nc(Cl)c(Nc2ccccc2)nc1N` are 44% and 95%.
For the molecule `COc1nc(N)c(C(=O)N=C(N)N)nc1Cl`, the inhibition in data set [1] was 21%.
As for `NC(N)=NC(=O)c1ncc(-c2cccc3ccccc23)nc1N`, the inhibition in data set [1] amounted to 21%.
The same measure, in the same setting: the figure for `NC(N)=NC(=O)c1nc(Cl)c(Oc2ccc3ccccc3n2)nc1N` is 34%.
For `N=C(N)NC(=O)c1nc(Cl)c(N2CCCCCC2)nc1N`, the inhibition in data set [2] is 51%.
Same read-out and setting: the figure for `CC(C)(C)Nc1nc(N)c(C(=O)N=C(N)N)nc1Cl` is 48%.
Consider `NC(N)=NC(=O)c1nc(Cl)c(Nc2cnc3ccccc3c2)nc1N`, for which the inhibition in data set [1] was found to be 28%.
The same measure, in the same setting: the value for `NC(N)=NC(=O)c1ncc(-c2ccccc2-c2ccccc2)nc1N` was 8%.
Consider `NC(N)=NC(=O)c1nc(Cl)c(N2CCc3ccccc32)nc1N`, for which the results for the inhibition in data set [1] and in data set [2] were 46% and 89%, respectively.
As to `CSc1nc(N)c(C(=O)N=C(N)N)nc1Cl`, the inhibition in data set [1] worked out at 12%.
Still for that read-out and setting: the figure for `NC(N)=NC(=O)c1nc(Cl)c(Nc2ccc(C(F)(F)F)cc2)nc1N` is 50%; for `NC(N)=NC(=O)c1ncc(-c2ccc3ccccc3c2)nc1N` it is 6%; for `NC(N)=NC(=O)c1nc(Cl)c(Nc2ccncc2)nc1N` it is 14%.
Consider `N=C(N)NC(=O)c1ncc(-c2cccc(-c3ccsc3)c2)nc1N`, for which the IC50 in data set [3] was 0.64 µM.
For `NC(N)=NC(=O)c1nc(Cl)c(NCc2ccc3ccccc3c2)nc1N`, the inhibition in data set [1] amounted to 27%; in data set [2] it was 93%.
Take `NC(N)=NC(=O)c1nc(Cl)c(N2CCCCC2)nc1N`: the inhibition in data set [2] was 85%.
In the case of `NC(N)=NC(=O)c1nc(Cl)c(O)nc1N`, in data set [2], the inhibition is 9%.
For the molecule `NC(N)=NC(=O)c1nc(Cl)c(NCc2ccc(Cl)cc2)nc1N`, the inhibition in data set [1] is 46%; in data set [2], 97%.
As to `NC(N)=NC(=O)c1nc(Cl)c(OCc2ccc3ccccc3c2)nc1N`, the inhibition in data set [1] was found to be 9%.
The same measure, in the same setting: the figure for `NC(N)=NC(=O)c1nc(Cl)c(Oc2ccc3cccnc3c2)nc1N` is 32%.
Regarding `NC(N)=NC(=O)c1nc(Cl)c(Oc2ccccc2)nc1N`, the inhibition in data set [1] stood at 23%; in data set [2] it was 90%.
For `CCCN(C)c1nc(N)c(C(=O)N=C(N)N)nc1Cl` the same measures were 32% and 91%.
The corresponding values for `CN(C)c1nc(N)c(C(=O)NC(=N)N)nc1Cl` are 37% and 91%.
Consider `N=C(N)NC(=O)c1nc(Cl)c(NCCc2ccccc2)nc1N`, for which the inhibition in data set [1] was 46%; in data set [2], 94%.
`NC(N)=NC(=O)c1nc(Cl)c(NCCc2cccc(F)c2)nc1N`: the inhibition in data set [1] was 46%.
For the molecule `NC(N)=NC(=O)c1nc(Cl)c(Nc2cccc(Cl)c2)nc1N`, the inhibition came out at 47% in data set [1] and 94% in data set [2].
With `NC(N)=NC(=O)c1ncc(-c2ccc(-c3ccccc3)cc2)nc1N`, in data set [1], the inhibition was 7%.
The same measure, in the same setting: the figure for `NC(N)=NC(=O)c1ncc(Cc2ccccc2)nc1N` is 4%.
On to `NC(N)=NC(=O)c1nc(Cl)c(N2CCc3ccccc3C2)nc1N`, for which the inhibition in data set [1] was 52%; in data set [2], 96%.
For the molecule `NC(N)=NC(=O)c1nc(Cl)c(NCC(F)(F)F)nc1N`, the inhibition in data set [2] is 74%.
On to `NC(N)=NC(=O)c1nc(Cl)c(NCc2ccccc2F)nc1N`, for which the inhibition in data set [1] was found to be 26%; in data set [2] it was 92%.
With `NC(N)=NC(=O)c1ncc(-c2ccsc2)nc1N`, the inhibition in data set [1] was found to be 23%.
In the case of `NC(N)=NC(=O)c1ncc(-c2cccc(-c3ccccc3)c2)nc1N`, in data set [1], the inhibition was determined as 72%. The half-inhibitory concentration (IC50) was 0.49 µM in data set [3] and 0.95 µM in data set [4]. Also, the concentration at 0.5 h in data set [5] came to 2900 nM; in data set [6] it was 79 nM. Further, the Activity result in the data set listed under Rattus norvegicus [7] was “Dose-dependent effect”. Also, the result with Rattus norvegicus [8] was Active.
As to `NC(N)=NC(=O)c1nc(Cl)c(NCCc2ccccc2F)nc1N`, in data set [1], the inhibition turned out to be 34%.
With `CN1CCN(c2nc(N)c(C(=O)N=C(N)N)nc2Cl)CC1`, in data set [2], the inhibition was determined as 51%.
